Results from ChEMBL document CHEMBL4513216, “Probing the Open Global Health Chemical Diversity Library for Multistage-Active Starting Points for Next-Generation Antimalarials” (ACS Infect Dis, 2020).

Test: Toxicity liver stage against HepG2, at 10uM
Assay type: cell-based
Parameters: test concentration 10 uM, cell line HepG2-A16-CD81EGFP
Settings: human, HepG2-A16-CD81EGFP cells; read-out: INHIBITION
Method in brief: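 Uninfected HepG2-A16-CD81EGFP cells, 3 × 10^3 per well, 1536-well, plated on prespotted compound at 10 μM final, parasite-free screening media added to match infected plates; puromycin 10 μM positive, DMSO 0.5% negative; run in parallel with 48 h PbLuc assay at 37 °C, 5% CO2; viability by CellTiter-Glo luminescence, normalized to controls.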

Row | Structure (SMILES) | cytotoxicity at 10 µM [%]
1 | COc1ccc(Cc2nnc(NC(=O)C3CC34CCC4)s2)cc1OC (stereo unspecified) | -2.21
2 | c1ccc(OCc2cscn2)c(CNC2CCc3ncnn3C2)c1 (stereo unspecified) | -9.42
3 | O=C(c1cc(Cl)ccc1OC1CCN(C2CCCC2)CC1)N1CCCO1 | -2.54
4 | Fc1ccccc1Cc1noc(CN2CCCC(CN3CCCC3)C2)n1 (stereo unspecified) | -12.3
5 | CCNC(=O)CS(=O)(=O)NC1CCC(C)CC1 (stereo unspecified) | -4.57
6 | Cc1nc(C)n(CC2CN(CCCc3ccccc3)CCO2)n1 (stereo unspecified) | 2.89
7 | Cc1c(CN2CCCC(c3[nH]ncc3S(C)(=O)=O)C2)cnn1C (stereo unspecified) | 4.69
8 | CCc1nnc(N2C[C@@H](CN(C)CCO)[C@@H](CO)C2)s1 | -5.61
9 | O=C(NS(=O)(=O)Cc1ccc(F)cc1)C1CCOc2ccccc21 (stereo unspecified) | -3.22
10 | O=S(=O)(NCCN1CCCCC1Cn1cncn1)c1ccccc1 (stereo unspecified) | -9.12
11 | O=C(CN1C(=O)CCC1=O)N1CCOC2(CCOCC2)C1 | 4.1
12 | O=C(c1ccc2c(c1)OCO2)N1CCN(c2cnccn2)CC1 | -7.1
13 | CCOC(=O)N1CCC(n2cc3[nH]cccc-3c2=O)CC1 | 3.6
14 | CC(=O)N(C)C1CCC2(CC1)CNC(=O)c1cc(C)ccc1O2 (stereo unspecified) | -35.4
15 | Cc1cc(NC(=O)CN2CCn3c(nnc3-c3ccccc3)C2)no1 | -2.38
16 | Cc1cc(C2CCCN(S(=O)(=O)c3cn(C)cn3)C2)ccn1 (stereo unspecified) | 3.42
17 | O=C(Cc1ccc(Br)s1)NCC(=O)Nc1cn[nH]c1 | 2.06
18 | CN(Cc1ncc(-c2ccccc2C(=O)O)s1)c1ncccn1 | 1.69
19 | O=C(NCCCc1nnc2ccccn12)c1ccccc1C1CCNC1 (stereo unspecified) | -2.51
20 | CN(CC1CCOC1)S(=O)(=O)c1cccc(C(=O)N2CCOCC2)c1 (stereo unspecified) | -13.3
21 | Cn1cccc1C(O)CNC(=O)c1ccc(F)c(F)c1 (stereo unspecified) | -1.29
22 | CN(Cc1cn(CC2CCNCC2)nn1)CC1CCCCO1 (stereo unspecified) | -1.9
23 | COc1ccc(N(C)C(=O)C2CN(C)CCO2)cc1F (stereo unspecified) | -41.8

Row | Structure (SMILES) | cytotoxicity at 10 µM [%]
24 | O=C(NC1COC2(CCN(CC3CCC3)CC2)C1)c1ccccn1 (stereo unspecified) | -1.95
25 | CNC(=O)c1cc2c(nc1NCC(C)C)CCN(S(C)(=O)=O)CC2 | -161
26 | CCC(=O)N1CCC1c1cc(NC2CCCC2)nc(C)n1 (stereo unspecified) | -7.61
27 | O=C(O)C(c1ccc2[nH]ccc2c1)N1CCN(c2cnccn2)CC1 (stereo unspecified) | 2.56
28 | OC(c1ccccc1)c1cn(C2CCN(Cc3nccs3)CC2)nn1 (stereo unspecified) | 7.44
29 | COc1cccc(C(CO)NC(=O)Cc2ccc(F)c(Br)c2)c1 (stereo unspecified) | 8.44
30 | Cc1cc(C)n(CC2CCCN2C(=O)Cc2cn3ccsc3n2)n1 (stereo unspecified) | -12.5
31 | Cc1cc(N2Cc3cnc(CC(C)C)nc3C2)nc(N)n1 | -5.64
32 | CCC1=N[C@@]2(CC[C@@H]3CN(C(=O)Nc4ccc(F)cc4)C[C@@H]32)C(=O)N1 | -24
33 | CCn1c(C2CCNCC2)nn(CCn2ccc(C)n2)c1=O | 2.6
34 | Cc1ccc(NCc2nc3n(n2)CCCCC3)c(C)c1 | 4.7
35 | CCn1cnnc1CNC(=O)N1CCN(c2ccccc2OC)CC1 | -6.02
36 | c1coc(CN2CCc3ncnc(C4CCOC4)c3CC2)c1 (stereo unspecified) | 10.2
37 | Cc1nc(N2CCCC2)ncc1C(=O)Nc1ccc(Br)cc1 | -1.85
38 | Cc1cc(-c2cnn(CCNC(=O)c3snnc3C)c2C2CC2)on1 | -7.16
39 | N#Cc1cccc(CN2CCn3cc(CNC(=O)C4CCC4)nc3C2)c1 | 14
40 | Cn1cc(C2COC3(CCN(C(=O)c4cccc(O)c4)CC3)C2)cn1 (stereo unspecified) | -73.3
41 | Cc1nc2cc(C(=O)N3CCCC(n4ccnc4)C3)ccc2n1C (stereo unspecified) | -8.44
42 | Cc1nn(C)c(C)c1C1CCCN1Cc1nc(-c2ccco2)no1 (stereo unspecified) | -3.17
43 | c1cncc(CNc2cncc(C3CCCN3)n2)c1 (stereo unspecified) | 9.93
44 | CC(=O)Nc1cccc(OCCNC(=O)N(C)Cc2ccncc2)c1 | 4.77
45 | Cc1ccc(-c2ccc(C(=O)NCCC(=O)N(C)C)c(F)c2)cc1 | -0.0916
46 | CN(C)c1cc(CNC(=O)Nc2ccc(C#N)cc2)ccn1 | -5.66

Row | Structure (SMILES) | cytotoxicity at 10 µM [%]
47 | Cc1nccn1C1CCCN(C(=O)CCc2nc(C(C)C)no2)C1 (stereo unspecified) | -6.27
48 | Cc1nc(C2CCNC2)nc2c1CCC(=O)N2CC(C)C (stereo unspecified) | 2.04
49 | Cn1nc(Br)c2c(NCCNc3ncccn3)ncnc21 | 11.3
50 | O=C(c1cccnc1)N1CCC[C@]2(C[C@H](Oc3ncccc3F)CO2)C1 | 0.37
51 | CNc1oc(-c2ccc(OC)c(S(=O)(=O)N(C)C)c2)nc1C#N | 1.71
52 | CN(C)CC(c1ccccc1)N(C)C(=O)c1cccc(NCC(=O)O)c1 (stereo unspecified) | 3.7
53 | CCc1sc(-c2nnc(CNC(C)Cn3cccn3)o2)cc1C (stereo unspecified) | 0.749
54 | CCCN1CCCCCC1Cc1c(C(=O)NC)sc2ccccc12 (stereo unspecified) | 8.53
55 | O=C1CN(C(=O)C2CN(c3ccc(F)cc3)CCO2)CCN1 (stereo unspecified) | 3.04
56 | Cc1ccnc(NC(=O)C2CCN(CCCc3cn[nH]c3)CC2)c1 | -49
57 | COc1ccc(CN(Cc2ccsc2)CC2CCCO2)cn1 (stereo unspecified) | -6.16
58 | CN(C)S(=O)(=O)N1C[C@@H](OCc2cccnc2)[C@H]2OCCC[C@H]21 | 0.74
59 | CC(C)CCN(C)C(=O)c1cc(CN2CCC(O)CC2)on1 | 1.06
60 | Cc1ncc2c(c1C(=O)O)CCN(c1ncc(F)cn1)C2 | -2.19
61 | O=C(c1ccsc1)N1CCOC2(CCN(Cc3cccnc3)CC2)C1 | -3.12
62 | CCn1nc(C)cc1C(=O)N1C[C@@H](CN(C)C)[C@@H](CO)C1 | 3.3
63 | Cc1nc(C)c(CC(=O)NCc2cccnc2OC2CCCC2)c(=O)[nH]1 | -5.87
64 | O=C1CCCN1CCc1nc(-c2ccsc2)no1 | -1.22
65 | CN(C)C(=O)N1Cc2ccccc2C2(CCNCC2)C1 | 1.26
66 | Cc1sc2ncnc(N3CCCC3Cn3cccn3)c2c1C (stereo unspecified) | 2.62
67 | CN1CCOC(CNC(=O)C2(c3cccc(C(F)(F)F)c3)CCCC2)C1 (stereo unspecified) | -4.22
68 | CCN(Cc1cnn(C)c1)S(=O)(=O)c1ccc(NC(=O)C(C)(C)C)cc1 | 0.165
69 | Cc1ccsc1CN(Cc1cccnc1)C1CC(C)(C)NC(C)(C)C1 | -10.7

Row | Structure (SMILES) | cytotoxicity at 10 µM [%]
70 | c1cc(-c2n[nH]cc2-c2ccnc(N3CCCC3)n2)ccn1 | -0.779
71 | O=C1CC(N(C(=O)c2ccc(F)c(F)c2)C2CC2)C(=O)N1 (stereo unspecified) | 2.1
72 | O=C(CCNC(=O)C1=Cc2ccccc2OC1)NCc1ccncc1 | 5.6
73 | Cc1cnc(N2Cc3nccn3CC(Cn3nc(C)nc3C)C2)nc1 (stereo unspecified) | -144
74 | Cc1ncc(-c2ccnc(NC3CC3)n2)c(-c2cccnc2)n1 | -14.2
75 | COc1ccc(Br)cc1CN(C)C(C)c1nc(C(C)C)no1 (stereo unspecified) | 4.43
76 | O=C(c1cccnc1)N1Cc2[nH]nc(COCCO)c2C1 | 13.3
77 | CNC(=O)NC(=O)CSc1ccc2c(c1)CCC2 | 19.6
78 | N[C@H]1CN(C(=O)c2ccc3[nH]c(=O)c(=O)[nH]c3c2)C[C@@H]1c1ccccc1 | 2.19
79 | CC(=O)NCCc1ccc(S(=O)(=O)N(C)C(C)CC(C)C)s1 (stereo unspecified) | -1.88
80 | CC(C)NC(=O)[C@H]1C[C@H]2NCCO[C@@H]2C1 | -134
81 | COC(=O)N1CCC(NC(=O)N2CCCC2c2ccsc2)CC1 (stereo unspecified) | 10.5
82 | CCN1CCc2[nH]nc(C(=O)N3CCCC3C)c2C1 (stereo unspecified) | -4.9
83 | CCOCCCNC(=O)c1cc(C(C)C)nc(N2CCCCCC2)n1 | 8.53
84 | COCC(=O)N1CCCC(c2cc(C(F)F)n3ncnc3n2)C1 (stereo unspecified) | -8.43
85 | CNS(=O)(=O)CCCN1CCCC1c1noc(C)n1 (stereo unspecified) | -4.38
86 | CC(CS(C)(=O)=O)N(C(=O)CCc1cccc(F)c1)C1CC1 (stereo unspecified) | -6.77
87 | CC1c2ncc(Cn3cccn3)n2CCN1c1ncccn1 (stereo unspecified) | -108
88 | CN(Cc1ccco1)Cc1cnc2n1CCN(c1ncccn1)CC2 | -0.603
89 | Cn1cnc2c1CCN(CC(=O)N(Cc1ccsc1)C1CC1)C2 | -0.157
90 | O=C(NCc1cc[nH]n1)NCC(c1ccco1)N1CCCC1 (stereo unspecified) | 13.6
91 | Cc1ccc(CN(CCCO)Cc2nc3ccccc3[nH]2)s1 | 7.18
92 | Cc1ccc(OCC(=O)N2C[C@@H]3CN(C)CCO[C@@H]3C2)cc1 | -0.204

Row | Structure (SMILES) | cytotoxicity at 10 µM [%]
93 | Cc1nc(C)n(CC2CN(CCCOc3ccccc3C)CCO2)n1 (stereo unspecified) | 5.63
94 | O=C1OCCN1Cc1ncnn1Cc1c(F)cccc1Cl | -1.26
95 | Cc1ccc(CN(C)C(=O)CN2CCCC2c2cnn(C)c2)cc1 (stereo unspecified) | -1.6
96 | O=C1CC(c2cccs2)Cc2nc(O)c(C(=O)N3CCCC3)cc21 (stereo unspecified) | -3.96
97 | CC(C)CN1CCCn2nc(CNC(=O)c3cccnc3O)cc2C1 | -14.4
98 | COCCc1ncc(-c2c(C#N)c(N)nc3c2CCc2[nH]ccc2-3)cn1 | -0.508
99 | CS(=O)(=O)N1CCN(Cc2csc(-c3ncccn3)n2)CC1 | -4.71
100 | CCOCCN1CCN(C(C)c2nc(C3CC3)no2)CC1 (stereo unspecified) | -4.51
101 | CCOCCc1nc(Cc2ccccc2)n[nH]1 | 7.9
102 | CN1CCN(C(=O)[C@H]2CC[C@@H]3[C@@H](CCN3Cc3ccsc3)O2)CC1 | 1.07
103 | CCOCC1CN(C(=O)c2cccs2)Cc2nn(C)cc21 (stereo unspecified) | -1.63
104 | Cc1cnn(C2CN(c3nc(C)cc(N(C)C)n3)C2)c1 | -5.12
105 | c1ccc(Oc2ccc(OC34CCCN(CC3)C4)cc2)cc1 (stereo unspecified) | 0.741
106 | COc1ccc(OCCCN(C)C(=O)C2CCCN2C(N)=O)cc1 (stereo unspecified) | 1.7
107 | CC(C)(C)c1noc(CCC(=O)N2CCN(Cc3ccco3)CC2)n1 | 6.11
108 | Cc1nc(C#N)c(N2CCC(c3nc(-c4ccc(F)cc4)no3)CC2)o1 | 3.86
109 | c1cncc(C(Cn2cnnc2)N2CCOCC2)c1 (stereo unspecified) | -5.11
110 | O=C1CSc2ccccc2N1Cc1noc(C2CCCO2)n1 (stereo unspecified) | 8.35
111 | O=C(c1cc(-n2cccn2)ccn1)N1CCOc2ncccc21 | -0.554
